For three compounds, Viability, Survival and EC50 results are on record in ChEMBL document CHEMBL1125493, “HIV-1 neutralization and tumor cell proliferation inhibition in vitro by simplified analogues of pyrido[4,3,2-mn]thiazolo[5,4-b]acridine marine alkaloids” (J Med Chem, 1992).

As a reminder, the EC50 is the midpoint of the concentration-response curve.

The test system of test [1] is COLO 320DM. The test is described as follows: COLO 320DM colon tumor cell proliferation inhibition by the compound in vitro at a concentration of 70 uM. It counts as functional, Homo sapiens. The gist of the method:
(§1)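 Tumor cells grown in RPMI-1640 in 1% agar with 5% fetal bovine serum, exposed to set compound concentrations for 1 week. Viability scored against a control given distilled water in place of drug. 5-fluorouracil served as reference cytotoxic drug. Reported as concentration-dependent cell survival.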

Test [2] deals with MCF7. Briefly: […] breast tumor cell proliferation inhibition by the compound in vitro at a concentration of 0.7 uM. It counts as functional, Homo sapiens. The gist of the method:
as §1

Test [3] can be described thus: Calu3 lung tumor cell proliferation inhibition by the compound in vitro at a concentration of 7.0 uM. It counts as functional, Homo sapiens. Put shortly: as §1
Test [4] in a line: Calu3 lung tumor cell proliferation inhibition by the compound in vitro at a concentration of 70 uM. It counts as functional, Homo sapiens. Put shortly: as §1
For test [5], the system named is COLO 320DM. Briefly: COLO 320DM colon tumor cell proliferation inhibition by the compound in vitro at a concentration of 0.7 uM. It counts as functional, Homo sapiens. Put shortly:
as §1

Test [6] relates to MCF7. Briefly: […] breast tumor cell proliferation inhibition by the compound in vitro at a concentration 7.0 of uM. It counts as functional, Homo sapiens. Put shortly: as §1
Test [7] in a line: Calu3 lung tumor cell proliferation inhibition by the compound in vitro at a concentration of 0.7 uM. It counts as functional, Homo sapiens. Put shortly:
as §1

The test system of test [8] is COLO 320DM. The test is described as follows: COLO 320DM colon tumor cell proliferation inhibition by the compound in vitro at a concentration of 7.0 uM. It counts as functional, Homo sapiens. The gist of the method:
as §1

Test [9] concerns MCF7. Briefly: […] breast tumor cell proliferation inhibition by the compound in vitro at a concentration 70 of uM. It counts as functional, Homo sapiens. Put shortly:
as §1

Test [10] relates to Human immunodeficiency virus 1. The test is described as follows: Inhibitory effect against HIV-1 induced cytopathic effects(HIV-1 neutralization) in MT-4 lymphocytes at a concentration of 100 ug/mL (0.2000 uM/mL). It counts as functional. Put shortly: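 HIV-1 Molt IIIB (~2 × 10^4 TCID50 in 100 μL) preincubated 1 h at 37 °C with a single compound dose, then added to MT-4 cells (5 × 10^5 cells/well, 1 mL). Cultured at 37 °C, 5% CO2. Viable cells counted by trypan blue exclusion on days 4 and 7. Triplicates; % viable cells. Controls: infected cells (positive), uninfected cells (negative).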
In general terms: Protection from cytopathic effect is a common read-out in antiviral testing.

In test [11] the test system is MT4. The test is described as follows: Cytotoxic effect in cultured MT-4 lymphocytes at a concentration of 100 ug/mL (0.2000 uM/mL). It counts as functional, Homo sapiens. Put shortly:
(§2)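 MT-4 cells at 5 × 10^4 cells/well, 1 mL total, cultured with compound diluted in RPMI 1640 with 10% FBS, 10 mM HEPES, penicillin/streptomycin and 2 mM glutamine, at 37 °C under 5% CO2. Viability was scored by trypan blue exclusion on days 4 and 7, in triplicate, as % viable cells.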

For test [12], the system named is MT4. The test is described as follows: Cytotoxic effect in cultured MT-4 lymphocytes at a concentration of 2 ug/mL (0.0040 uM/mL). It counts as functional, Homo sapiens. Put shortly:
as §2

The test system of test [13] is MT4. Briefly: Cytotoxic effect in cultured MT-4 lymphocytes at a concentration of 10 ug/mL (0.0200 uM/mL). It counts as functional, Homo sapiens. The gist of the method: as §2
Test [14] has as its system Human immunodeficiency virus 1. Briefly: Protection of MT-4 lymphocytes by the compound against HIV-1 infectivity in vitro at a concentration of 0.016 ug/mL (0.00006 uM/mL). It counts as functional. Put shortly: (§3)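 Virus (HIV-1 Molt IIIB, ~2 × 10^4 TCID50) preincubated with compound 1 h at 37 °C, 5% CO2. Then added to MT-4 cells (5 × 10^5 cells/well) and cultured at 37 °C. Trypan blue viability counts taken on days 4 and 7, triplicate at each concentration. Controls were infected and uninfected cells. Reported as % viable (surviving) MT-4 cells.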

The test system of test [15] is Human immunodeficiency virus 1. The test is described as follows: microbe, parasite or virus in culture.
Test [16] deals with Human immunodeficiency virus 1. The test is described as follows: Protection of MT-4 lymphocytes by the compound against HIV-1 infectivity in vitro at a concentration of 0.008 ug/mL (0.00003 uM/mL). It counts as functional. The gist of the method: as §3
The subject of test [17] is Human immunodeficiency virus 1. The test is described as follows: Protection of MT-4 lymphocytes by the compound against HIV-1 infectivity in vitro at a concentration of 0.032 ug/mL ([…] uM/mL). It counts as functional. Put shortly:
as §3

Take `O=c1[nH]cc(F)c(=O)[nH]1` [FLUOROURACIL]: the Viability is given as 2% in the test with COLO 320DM [1]; 29% with MCF7 [2]; 32% in test [3]; 17% in test [4]; 79% with COLO 320DM [5]; 10% in the test on MCF7 [6]. For the same compound, the Viability in test [7] was 80%; with COLO 320DM [8], 5%; in the test on MCF7 [9], 5%.

`CCN(CC)CCCC(C)Nc1c2ccc(Cl)cc2nc2ccc(OC)cc12.Cl.Cl` (configuration not stated) [QUINACRINE DIHYDROCHLORIDE]: the Viability in test [10] amounted to 0%; with MT4 [11] it was 82.1%; in the test with MT4 [12], 93.6%; with MT4 [13], 88.2%.

As for `Cc1cn([C@H]2C[C@H](N=[N+]=[N-])[C@@H](CO)O2)c(=O)[nH]c1=O` [ZIDOVUDINE], the Survival in test [14] came to 79.4%; in test [16] it was 74.3%; in test [17], 78.3%. This compound displayed an EC50 in test [15] of 4 nM.
